Assay results: ChEMBL document CHEMBL1671706 (Antimicrob Agents Chemother, 2010)
In brackets after ≈: the same amount, converted by molar mass.

Assays:
Pseudomonas aeruginosa = assay: Antimicrobial activity against Pseudomonas aeruginosa K by macrodilution method; format: functional
Outline: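 Grown in Luria-Bertani medium at 37°C, shaking at 200 rpm, 16 h. NCCLS macrodilution with 5 × 10^5 cells/ml inoculum. Compounds in DMSO formed a 2-fold tube dilution series, with a control at equal DMSO. MIC was read visually as the lowest growth-preventing concentration in triplicate, periodically confirmed by no detectable A600.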

Escherichia coli = assay: Antimicrobial activity against Escherichia coli MC1000 by macrodilution method; format: functional
Outline: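 Luria-Bertani medium, 30°C, shaking at 200 rpm, 14 h. Macrodilution per NCCLS aerobic criteria, with inoculum 5 × 10^5 cells/ml. DMSO-dissolved compounds were diluted 2-fold through the tubes, with a DMSO control. MIC is the lowest concentration preventing visible growth in triplicate, confirmed periodically by no absorbance at 600 nm.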

Bacillus cereus [1] = assay: Antimicrobial activity against Bacillus cereus; format: functional
Enterococcus faecalis = assay: Antimicrobial activity against Enterococcus faecalis 1131 by macrodilution method; format: functional
Outline: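 Brain heart infusion medium, static, 37°C, 14 h. NCCLS macrodilution, starting inoculum 5 × 10^5 cells/ml. Compounds in DMSO were 2-fold serially diluted across the inoculated tubes, with a matched DMSO control. MIC is the lowest concentration with no visible growth in triplicate, sometimes verified as no detectable A600.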

Caulobacter vibrioides = assay: Antimicrobial activity against Caulobacter crescentus CB15N by macrodilution method; format: functional
Outline: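 Peptone-yeast extract medium, 30°C, shaking at 200 rpm, 22 h. NCCLS macrodilution from 5 × 10^5 cells/ml. Compounds in DMSO given as a 2-fold tube series, with a control at the highest DMSO level. Endpoint is the lowest concentration preventing growth in triplicate by eye, periodically confirmed by absence of A600.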

Staphylococcus aureus [2] = assay: Antimicrobial activity against Staphylococcus aureus FRI 361 by macrodilution method; format: functional
Outline: (§1)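 Static culture in Luria-Bertani medium, 37°C, 14 h. NCCLS macrodilution, inoculum 5 × 10^5 cells/ml. Compounds in DMSO were 2-fold serially diluted through the inoculated tubes, with a DMSO-matched control. MIC is the lowest concentration preventing visible growth in triplicate, periodically confirmed by lack of absorbance at 600 nm.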

Staphylococcus aureus [3] = assay: Antimicrobial activity against Staphylococcus aureus FRI 100 by macrodilution method; format: functional; outline: as §1
Bacillus anthracis [4] = assay: Antimicrobial activity against Bacillus anthracis Sterne 7702 by macrodilution method; format: functional
Bacillus cereus [5] = assay: Antimicrobial activity against Bacillus cereus UW85 by macrodilution method; format: functional
Outline: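 Tube macrodilution per NCCLS. Strain grown in Luria-Bertani medium, 37°C, shaking at 200 rpm, 16 h. Inoculum 5 × 10^5 cells/ml. DMSO stocks diluted 2-fold through the tubes, with a DMSO-matched control. MIC is the lowest concentration without visible growth in triplicate, occasionally checked as no detectable absorbance at 600 nm.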

[6] = Toxicity in po dosed male Sherman rat; format: organism-based; conditions: in vivo
[7] = Toxicity in po dosed female Sherman rat; format: organism-based; conditions: in vivo
Bacillus anthracis [8] = assay: Antimicrobial activity against Bacillus anthracis by Etest; format: functional

Row | SMILES | MIC (Pseudomonas aeruginosa) | MIC (Escherichia coli) | MIC (Bacillus cereus [1]) | MIC (Enterococcus faecalis) | MIC (Caulobacter vibrioides) | MIC (Staphylococcus aureus [2]) | MIC (Staphylococcus aureus [3]) | MIC (Bacillus anthracis [4]) | MIC (Bacillus cereus [5]) | LD50 [6] | LD50 [7] | MIC (Bacillus anthracis [8])
1 | Oc1ccc(Cl)cc1Cc1cc(Cl)cc(Cc2cc(Cl)ccc2O)c1O | 40 µM (≈ 16.4 µg/mL) | 5 µM (≈ 2.05 µg/mL) | 0.3 µM (≈ 0.123 µg/mL) | 1.3 µM (≈ 0.533 µg/mL) | 2.5 µM (≈ 1.02 µg/mL) | 0.6 µM (≈ 0.246 µg/mL) | 0.08 µM (≈ 0.0328 µg/mL) | 0.3 µM (≈ 0.123 µg/mL) | 0.3 µM (≈ 0.123 µg/mL) |  |  | 
2 | Oc1ccc(Cl)cc1Cc1cc(Cl)cc(Cc2cc(Cl)cc(Cc3cc(Cl)cc(Cc4cc(Cl)ccc4O)c3O)c2O)c1O | > 80 µM | > 80 µM |  | 0.6 µM (≈ 0.415 µg/mL) | 5 µM (≈ 3.45 µg/mL) | 5 µM (≈ 3.45 µg/mL) | 5 µM (≈ 3.45 µg/mL) | 1.3 µM (≈ 0.898 µg/mL) | 0.3 µM (≈ 0.207 µg/mL) |  |  | 
3 | Oc1ccc(Cl)cc1Cc1cc(Cl)cc(Cc2cc(Cl)cc(Cc3cc(Cl)ccc3O)c2O)c1O | > 80 µM | > 80 µM |  | 0.3 µM (≈ 0.165 µg/mL) | 0.3 µM (≈ 0.165 µg/mL) | 0.3 µM (≈ 0.165 µg/mL) | 0.16 µM (≈ 0.088 µg/mL) | 0.16 µM (≈ 0.088 µg/mL) | 0.08 µM (≈ 0.044 µg/mL) |  |  | 
4 | Oc1ccc(Cl)cc1Cc1cc(Cl)ccc1O [DICHLOROPHEN] | > 320 µM | 160 µM (≈ 43.1 µg/mL) |  | 80 µM (≈ 21.5 µg/mL) | 20 µM (≈ 5.38 µg/mL) | 20 µM (≈ 5.38 µg/mL) | 20 µM (≈ 5.38 µg/mL) | 5 µM (≈ 1.35 µg/mL) | 10 µM (≈ 2.69 µg/mL) | 1510 mg/kg | 1680 mg/kg | 
5 | CC1(C)S[C@@H]2[C@H](NC(=O)Cc3ccccc3)C(=O)N2[C@H]1C(=O)O [PENICILLIN G] |  |  |  |  |  |  |  |  |  |  |  | 0.02 µM (≈ 0.00669 µg/mL)
6 | CN(C)[C@@H]1C(O)=C(C(N)=O)C(=O)[C@@]2(O)C(O)=C3C(=O)c4c(O)cccc4[C@@](C)(O)[C@H]3C[C@@H]12 [TETRACYCLINE] |  |  |  |  |  |  |  |  |  |  |  | 0.07 µM (≈ 0.0311 µg/mL)
